Screening results deposited in PubChem by several laboratories.
An excerpt weighted towards active compounds, which were near 2.5% of everything screened.
NTR1 ag: agonists of human neurotensin receptor NTR1; P30989; NTR1-U2OS beta-arrestin-GFP spot imaging, agonist mode; activation, % at 20 µM; 330,000 compounds, 0.17% hits; AID 493036;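 active means activation at or above 40% of the spot to cytoplasm intensity ratio, with at least 20 cells analyzed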;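 further: 0% = DMSO without peptide and 100% = 100 nM NTR1 peptide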
Target sequence (P30989 whole entry, looked up): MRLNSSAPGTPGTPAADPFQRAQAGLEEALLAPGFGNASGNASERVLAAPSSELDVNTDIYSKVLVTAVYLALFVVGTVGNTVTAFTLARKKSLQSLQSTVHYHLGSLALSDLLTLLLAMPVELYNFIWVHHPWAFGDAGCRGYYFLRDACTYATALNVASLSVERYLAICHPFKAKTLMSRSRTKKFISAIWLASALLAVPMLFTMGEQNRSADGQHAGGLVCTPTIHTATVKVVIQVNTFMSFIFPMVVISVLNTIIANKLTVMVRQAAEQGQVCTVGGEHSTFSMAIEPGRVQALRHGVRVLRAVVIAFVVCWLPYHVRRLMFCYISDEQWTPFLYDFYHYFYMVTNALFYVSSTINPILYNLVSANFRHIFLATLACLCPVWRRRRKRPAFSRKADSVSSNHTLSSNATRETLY
MC4R barr agon: agonists of human melanocortin 4 receptor (MC4R) beta-arrestin; activation, % at 8.9 µM; U2OS MC4R beta-arrestin complementation, luminescence; percent of melanotan II response, DMSO zero; P32245; 360,000 compounds, 0.98% hits;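 active means activation above a per-plate cutoff, the mean activation of sample wells on that plate plus 3 SD, cut at about 8% in these data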
MC4R antag cAMP: human MC4R antagonism in cAMP assay; 360,000 compounds, 0.48% hits; P32245; inhibition, % at 6.5 µM; MC4R-expressing cells, MTII-stimulated cAMP, LANCE TR-FRET;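 active means inhibition above its plate's cutoff, the mean of tested wells on that plate plus 3 SD, cut at about 29% in these data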;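 further: 0% = Melanotan II alone and 100% = Melanotan II plus saturating MCL0020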
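Material: U2OS-MC4R stable cell line | Reagent: Melanotan II challenge after compound preincubation | Doses: One concentration, 6.5 µM nominal | Incubation: 30-min compound preincubation, 1-h Melanotan II challenge, 1-h detection, room temperature | Signal: TR-FRET cAMP assay | Replicates: One well per compound, no replicates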
HGIII-sPLA2 inh: Inhibits HGIII-sPLA2 liposome hydrolysis, primary screen; Q9NZ20; QFRET BODIPY PC-A2 liposome hydrolysis, fluorescence; inhibition, % at 12.2 µM; 370,000 compounds, 0.56% hits;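 active means inhibition above mean plus 3 SD of compounds lying within the high and low control bounds, cut at about 19% in these data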;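 further: 0% = median of test compound wells and 100% = no enzyme DMSO wells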
Exocytosis inh: lytic granule exocytosis inhibition; AID 651702; inhibition, % at 10 µM; 360,000 compounds, 0.66% hits; TALL-104 LAMP-1 surface exposure, flow cytometry; cells stimulated with thapsigargin and PMA;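 active means inhibition above about 55%, limit read from the data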
A1 inh: inhibitors of the anti-apoptotic protein A1, read as caspase activation | MEF A1-2A-BIM cells, Caspase-Glo 3/7 luminescence, 3 h; percent of clofoctol response, vehicle zero | caspase activation, % (no concentration beside the values) | 330,000 compounds, 0.066% hits;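 active means over half of replicate activation scores above 10%, or exactly half above 10 with the replicate mean above 10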
Exocytosis CP01: blocks lytic granule exocytosis; TALL-104 cells, LAMP-1 externalization, flow cytometry; stimulated with PMA plus thapsigargin; 1,500 compounds, 11% hits; inhibition, % at 10 µM; shares compounds with Exocytosis inh; in the data active means inhibition above about 60%;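 further: 0% = stimulated vehicle wells and 100% = unstimulated wells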
An asterisk follows results filed as active.

Results for CCN(Cc1ccc(OC)c(COC)c1)CC1CCCN(CCc2cccc(OC)c2)C1 (stereo unspecified) ?
NTR1 ag: 0; MC4R barr agon: 0; MC4R antag cAMP: 7; HGIII-sPLA2 inh: 11; Exocytosis inh: 72*; A1 inh: 0; Exocytosis CP01: -12

What do the screens show for `CCCCNc1ccc2c(c1)OC[C@H](C)NS2(=O)=O`?
HGIII-sPLA2 inh: 9

How did COC(=O)c1ccc(OC(=O)CS(=O)c2ccccc2[N+](=O)[O-])cc1 (stereo unspecified) do in these assays?
NTR1 ag: -1; MC4R barr agon: -2; MC4R antag cAMP: 25; HGIII-sPLA2 inh: -3; Exocytosis inh: -3; A1 inh: 1

How did CN(C)C(=O)c1c(NC(=O)c2ccccc2)sc2c1CCC2 do in these assays?
NTR1 ag: 0; MC4R barr agon: -1; MC4R antag cAMP: 1; HGIII-sPLA2 inh: 2; Exocytosis inh: -11; A1 inh: -1

What do the screens show for `COc1cc(CNC(C)(C)CO)cc(Br)c1OCc1ccc(Cl)cc1Cl`?
NTR1 ag: 8; MC4R barr agon: 6; MC4R antag cAMP: 4; HGIII-sPLA2 inh: -2; Exocytosis inh: 79*; A1 inh: 0; Exocytosis CP01: 28

Results for Fc1ccc(/C=C\c2nccc3c2[nH]c2ccccc23)cc1 ?
NTR1 ag: 15; MC4R barr agon: 5; MC4R antag cAMP: 0; HGIII-sPLA2 inh: -25; Exocytosis inh: 83*; A1 inh: 2; Exocytosis CP01: 93*

What do the screens show for `C=CCN1C(=O)[C@@H](CC(=O)NCc2ccc(OC)c(OC)c2)[C@]2(C(=O)OCC)CCCCC/C=C/12`?
HGIII-sPLA2 inh: -3

Results for S=C(NCCCN1CCOCC1)N1CCN(c2nc(-c3ccc(Cl)cc3)cs2)CC1 ?
NTR1 ag: 8; MC4R barr agon: 1; MC4R antag cAMP: 15; HGIII-sPLA2 inh: -6; Exocytosis inh: 77*; A1 inh: 0; Exocytosis CP01: 47

What do the screens show for `COC(=O)c1ccccc1NC(=O)CSCC(=O)Nc1ccccc1`?
NTR1 ag: 0; MC4R barr agon: 1; MC4R antag cAMP: 0; HGIII-sPLA2 inh: -2; Exocytosis inh: 8; A1 inh: 1

Results for CCCCN(C)CCN1C(=O)C2C(C(=O)Nc3ccc(OC)cc3)C3C=CC2(O3)C1C(=O)NC1CCCCC1 (stereo unspecified) ?
NTR1 ag: -1; MC4R barr agon: 0; MC4R antag cAMP: 1; HGIII-sPLA2 inh: -1; Exocytosis inh: 7; A1 inh: -1

How did O=C(Nc1ccccc1N1CCOCC1)c1cccc(Oc2ccccc2)c1 do in these assays?
NTR1 ag: 3; MC4R barr agon: -3; MC4R antag cAMP: -2; HGIII-sPLA2 inh: -3; Exocytosis inh: 63*; A1 inh: 0; Exocytosis CP01: -13

Results for Cc1ccc(NS(=O)(=O)c2cccc(C(=O)NCCc3c[nH]c4ccccc34)c2)c(C)c1 ?
NTR1 ag: 6; MC4R barr agon: -2; MC4R antag cAMP: 4; HGIII-sPLA2 inh: -123; Exocytosis inh: 62*; A1 inh: -1; Exocytosis CP01: 1

What do the screens show for `O=C(c1ccccc1)c1ccc2c(c1)OCCOCCOCCOCCO2`?
NTR1 ag: 4; MC4R barr agon: 1; MC4R antag cAMP: 18; HGIII-sPLA2 inh: -1; Exocytosis inh: 72*; A1 inh: -1; Exocytosis CP01: -5

How did CCCCN(C)c1c(C)nc2ccc(C(=O)NCc3ccc4c(c3)OCO4)cn12 do in these assays?
MC4R barr agon: 1; MC4R antag cAMP: 11; HGIII-sPLA2 inh: -5; Exocytosis inh: 60*; Exocytosis CP01: -12

Results for COC(=O)[C@]12C[C@H](CC(=O)N3CCC(c4ccccc4)CC3)C(=O)N(Cc3ccco3)C1=C[C@H](C(C)C)O[C@@H]2C1CC1 ?
HGIII-sPLA2 inh: -9

What do the screens show for `COC(=O)c1ccccc1S(=O)(=O)N1CCC(C(=O)OCC(=O)NCC(F)(F)F)CC1`?
NTR1 ag: 3; MC4R barr agon: -3; MC4R antag cAMP: 8; HGIII-sPLA2 inh: 10; Exocytosis inh: 96*; A1 inh: -1; Exocytosis CP01: -6

What do the screens show for `O=C(CCc1c[nH]c2ccccc12)Nc1ccc(Nc2cccnc2)cc1`?
HGIII-sPLA2 inh: -37

How did Cc1noc(C)c1S(=O)(=O)N(CC(=O)NCCc1ccccc1)c1ccc(C(C)C)cc1 do in these assays?
NTR1 ag: 1; MC4R barr agon: 5; MC4R antag cAMP: 7; HGIII-sPLA2 inh: 1; Exocytosis inh: 56*; A1 inh: 0; Exocytosis CP01: -14

Results for COc1ccccc1CNc1nc(NCCOc2ccccc2)c2sccc2n1 ?
MC4R barr agon: -3; MC4R antag cAMP: -1; HGIII-sPLA2 inh: -27; Exocytosis inh: 56*; Exocytosis CP01: 45

What do the screens show for `CC(C)C1=CC2C3C(C(C(C)C)=CC(=O)[C@@]3(C)O)C1C(=O)C2(C)O` (stereo partly specified)?
HGIII-sPLA2 inh: -2

What do the screens show for `CCC(=C(c1ccc(OC)cc1)c1ccc(OC)cc1)c1cn(CC(O)CN2CCN(C)CC2)c2ccccc12` (stereo unspecified)?
MC4R barr agon: 2; MC4R antag cAMP: -2; HGIII-sPLA2 inh: 16; Exocytosis inh: 89*; A1 inh: -1; Exocytosis CP01: 83*

Results for COC(=O)C1=C(C)N(Cc2ccc(Br)cc2)C(=S)NC1c1ccccc1 (stereo unspecified) ?
HGIII-sPLA2 inh: 12

What do the screens show for `c1ccc(-c2ccccc2-c2nc(-c3cccnc3)no2)cc1`?
NTR1 ag: 2; MC4R barr agon: 0; MC4R antag cAMP: -2; HGIII-sPLA2 inh: -7; Exocytosis inh: 93*; A1 inh: 0; Exocytosis CP01: 18

How did CC(=O)OCCCN(C)CC/C=C1/c2ccccc2CSc2ccccc21 do in these assays?
NTR1 ag: 0; MC4R barr agon: -2; MC4R antag cAMP: 2; HGIII-sPLA2 inh: -18; Exocytosis inh: 62*; A1 inh: 1; Exocytosis CP01: -15

How did O=C(CSc1nnc(SCc2cccc3ccccc23)s1)Nc1ccc(S(=O)(=O)Nc2nccs2)cc1 do in these assays?
HGIII-sPLA2 inh: -10

Results for S=C(Nc1ccccc1)c1nc2ccccc2s1 ?
NTR1 ag: 4; MC4R barr agon: 1; MC4R antag cAMP: 0; HGIII-sPLA2 inh: 11; Exocytosis inh: 2; A1 inh: -4

How did CCOC(=O)c1ccc2ncc(C(=O)OCC)c(NCCN3CCOCC3)c2c1 do in these assays?
NTR1 ag: 2; MC4R barr agon: -1; MC4R antag cAMP: 10; HGIII-sPLA2 inh: -1; Exocytosis inh: 10; A1 inh: 0
